Laboratory results from ChEMBL document CHEMBL1132493, “Synthesis and in vitro evaluation of new 8-amino-1,4-benzoxazine derivatives as neuroprotective antioxidants” (J Med Chem, 1999).

Legend:
[1] = (§1) In vitro neurotoxicity (Maximum Tolerated concentration[MTC]) was measured by quantification of cellular lysis after measurement of LDH activity released from damaged cells; type: toxicity, cell-based; conditions: mouse, HT-22 cells; read-out: MTC
HT-22 [2] = assay: (§2) In vitro neurotoxicity (concentration producing 50% toxicity [TC50]) was measured by (MTT) reduction assay on murine HT-22 hippocampal cell cultures and compared to those of parent exifone,; type: functional; conditions: Mus musculus, read-out: TC50 (the source's name)
[3] = (§3) In vitro neurotoxicity (concentration producing 50% toxicity [TC50]) was measured by quantification of cellular lysis after measurement of LDH activity released from damaged cells; type: cell-based; conditions: mouse, HT-22 cells; read-out: TC50 (the source's name)
HT-22 [4] = assay: In vitro neurotoxicity (Maximum Tolerated concentration[MTC]) was measured by (MTT) reduction assay on murine HT-22 hippocampal cell cultures and compared to those of parent exifone; type: functional, Mus musculus
HT-22 [5] = assay: In vitro neuroprotective activity estimated through their protective effects against L-homocysteic acid(L-HCA) cytotoxicity) on murine HT-22 hippocampal cell cultures and compared to those of exifone. (MTT reduction assay); type: functional, Mus musculus
HT-22 [6] = assay: (§4) The concentration producing 50%protection (PC50) was obtained for lactate dehydrogenase (LDH) activity. In vitro neuroprotective activity estimated through their protective effects against L-homocysteic acid(L-HCA) cytotoxicity on murine HT-22 hip pocampal cell cultures and compared to those of exifone; type: functional, Mus musculus
[7] = Ratio of MTC to PC50 after measurement of LDH activity; Safety ratio; type: functional
Method in brief: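 Safety index: MTC divided by PC50, both from LDH release in HT-22 cells. MTC comes from 48 h drug exposure alone; PC50 from 1 h antioxidant pretreatment followed by 48 h 2 mM L-HCA exposure. Both derived by linear regression.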

[8] = Ratio of MTC to PC50 in MTT reduction assay; Safety ratio; type: functional
Method in brief: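 Safety index: MTC divided by PC50, both from MTT reduction in HT-22 cells. MTC comes from 48 h drug exposure alone; PC50 from protection against 48 h 2 mM L-HCA after 1 h pretreatment. Both estimated by linear regression.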

HT-22 [9] = assay: In vitro neurotoxicity (concentration producing 50% toxicity [TC50]) was measured by (MTT) reduction assay on murine HT-22 hippocampal cell cultures and compared to those of parent exifone; type: functional; conditions: Mus musculus, read-out: TC50 (the source's name)
HT-22 [10] = assay: In vitro neuroprotective activity estimated through their protective effects against L-homocysteic acid(L-HCA) cytotoxicity) on murine HT-22 hippocampal cell cultures and compared to those of exifone(MTT reduction assay); type: functional, Mus musculus
[11] = as §2; type: cell-based; conditions: mouse, HT-22 hippocampal cells; read-out: TC50 (the source's name)
HT-22 [12] = assay: as §3; type: functional; conditions: Mus musculus, read-out: TC50 (the source's name)
HT-22 [13] = assay: as §1; type: functional, Mus musculus
HT-22 [14] = assay: as §4, with “measured by” for “obtained for”, “hippocampal” for “hip pocampal”; type: functional, Mus musculus
HT-22 [15] = assay: In vitro neuroprotective activity estimated through their protective effects against L-homocysteic acid(L-HCA) cytotoxicity) on murine HT-22 hippocampal cell cultures and compared to those of exifone (MTT reduction assay); type: functional, Mus musculus

O=C(c1ccccc1)c1ccc(NC(CO)CO)c2c1NC(CO)CO2 (stereo not drawn)
MNTC [1]: > 250 µM

O=C(c1ccccc1)c1ccc(NCc2ccccc2)c2c1NC(c1ccccc1)(c1ccccc1)CO2
MNTC [1]: > 250 µM

CC(C)CCNc1ccc(C(=O)c2ccccc2)c2c1OCC(c1ccccc1)(c1ccccc1)N2
MNTC [1]: > 250 µM

CC(C)CCNc1ccc(C(=O)c2ccccc2)c2c1OCC(C(C)(C)C)N2 (stereo not drawn)
MNTC [1]: 10 µM

O=C(C1=CC=C(O)C2(O)OCC3(CCCC3)N=C12)c1ccccc1 (stereo not drawn)
CC50 (HT-22 [2]): 109 µM
CC50 [3]: > 250 µM
MTC (HT-22 [4]): 50 µM
MNTC [1]: 50 µM
PC50 (HT-22 [5]): 47.4 µM
PC50 (HT-22 [6]): 40.9 µM
Ratio [7]: 1.2
Ratio [8]: 1.1

CC1(C)COc2c(NCCO)ccc(C(=O)c3ccccc3)c2N1
MNTC [1]: 100 µM

CC(C)CCNc1ccc(C(=O)c2ccccc2)c2c1OCC(C)(C)N2
MNTC [1]: 10 µM

CC1(C)COc2c(NCc3ccccc3)ccc(C(=O)c3ccccc3)c2N1
MNTC [1]: > 250 µM

CC1(CO)COc2c(NCCO)ccc(C(=O)c3ccccc3)c2N1 (stereo not drawn)
MNTC [1]: > 250 µM

CC(C)(C)C1COc2c(NCCc3ccccc3)ccc(C(=O)c3ccccc3)c2N1 (stereo not drawn)
CC50 [3]: > 250 µM
CC50 (HT-22 [9]): > 250 µM
MTC (HT-22 [4]): 100 µM
MNTC [1]: 250 µM
PC50 (HT-22 [10]): 8.8 µM
PC50 (HT-22 [6]): 8.9 µM
Ratio [7]: 28
Ratio [8]: 11

CC(C)(C)C1COC2(O)C(O)=CC=C(C(=O)c3ccccc3)C2=N1 (stereo not drawn)
CC50 [11]: 17.6 µM
CC50 (HT-22 [12]): 38.1 µM
MTC (HT-22 [4]): 10 µM
MTC (HT-22 [13]): 10 µM
PC50 (HT-22 [5]): 6.5 µM
PC50 (HT-22 [6]): 5.8 µM
Ratio [7]: 1.7
Ratio [8]: 1.5

CC1(C)COc2c(NC(CO)CO)ccc(C(=O)c3ccccc3)c2N1
MNTC [1]: > 250 µM

O=C(c1ccccc1)c1ccc(NCc2ccccc2)c2c1NC1(CCCC1)CO2
CC50 [3]: > 250 µM
CC50 (HT-22 [9]): > 250 µM
MTC (HT-22 [4]): >250 µM
MNTC [1]: > 250 µM
PC50 (HT-22 [10]): 6.9 µM
PC50 (HT-22 [14]): 7.1 µM
Ratio [7]: > 36
Ratio [8]: > 36

O=C(C1=CC=C(O)C2(O)OCC(CO)N=C12)c1ccccc1 (stereo not drawn)
MNTC [1]: 25 µM

CC(C)(C)C1COc2c(O)ccc(C(=O)c3ccccc3)c2N1 (stereo not drawn)
MNTC [1]: 5 µM

O=C(c1ccccc1)c1ccc(O)c2c1NC(CO)CO2 (stereo not drawn)
MNTC [1]: 10 µM

O=C(c1ccccc1)c1ccc(NCCO)c2c1NC(CO)(CO)CO2
MNTC [1]: > 250 µM

CC1(CO)COc2c(NC(CO)CO)ccc(C(=O)c3ccccc3)c2N1 (stereo not drawn)
MNTC [1]: > 250 µM

CC(C)(C)C1COc2c(NCc3ccccc3)ccc(C(=O)c3ccccc3)c2N1 (stereo not drawn)
MNTC [1]: > 250 µM

O=C(c1ccccc1)c1ccc(O)c2c1NC1(CCCC1)CO2
CC50 [3]: 36.4 µM
CC50 (HT-22 [9]): 37.5 µM
MTC (HT-22 [4]): 25 µM
MNTC [1]: 25 µM
PC50 (HT-22 [15]): 25 µM
PC50 (HT-22 [14]): 18.4 µM
Ratio [7]: 1.4
Ratio [8]: 1

CC(C)CNc1ccc(C(=O)c2ccccc2)c2c1OCC1(CCCC1)N2
CC50 [3]: > 250 µM
CC50 (HT-22 [9]): > 250 µM
MTC (HT-22 [4]): 10 µM
MNTC [1]: > 250 µM
PC50 (HT-22 [10]): >10 µM
PC50 (HT-22 [14]): >10 µM
Ratio [7]: < 1
Ratio [8]: < 1
